Mdm2 ligase inh – Mdm2 E3 ligase (human) inhibition; Q00987; cell-based MDM2 ubiquitination luciferase reporter, 2 h; 0 = plate control, 100 = twice control, blank-subtracted; signal enhancement, % at 5 µM; actives 0.11% (n = 210,000); AID 1230;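 active means signal enhancement of 30% or more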;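 further: luminescence tracks abundance of the self-degrading MDM2-luciferase fusion protein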
Target sequence (Q00987 whole entry, looked up, the tested form may be a part): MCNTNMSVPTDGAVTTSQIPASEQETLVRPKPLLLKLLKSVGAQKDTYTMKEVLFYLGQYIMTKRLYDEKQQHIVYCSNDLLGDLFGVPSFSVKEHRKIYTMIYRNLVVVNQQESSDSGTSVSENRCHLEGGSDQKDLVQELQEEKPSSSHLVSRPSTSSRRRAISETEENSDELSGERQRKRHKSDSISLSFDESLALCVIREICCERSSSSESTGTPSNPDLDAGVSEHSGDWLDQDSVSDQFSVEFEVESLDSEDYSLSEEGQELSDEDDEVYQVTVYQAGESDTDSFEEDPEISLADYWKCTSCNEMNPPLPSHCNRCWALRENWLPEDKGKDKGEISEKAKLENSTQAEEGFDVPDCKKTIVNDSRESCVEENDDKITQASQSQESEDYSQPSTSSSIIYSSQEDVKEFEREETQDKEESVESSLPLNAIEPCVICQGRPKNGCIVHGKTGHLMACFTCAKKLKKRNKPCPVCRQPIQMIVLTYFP
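Test system: mammalian cells stably expressing self-ubiquitinating, self-degrading MDM2 E3–luciferase fusion; Amount: 2000 cells in each well; Medium: DMEM; Schedule: 4 h settle plus 2 h compound, 37 °C; Technique: SteadyLite luciferase luminescence after 15 min room-temperature reagent incubation; Benchmarks: plate control and blank wells.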
Mdm2 MdmX PPI – inhibitors of human Mdm2/MdmX interaction; O15151+Q00987; SaOS-2 split-luciferase Mdm2/MdmX complementation, luminescence; inhibition, % at 8 µM; actives 3% (n = 330,000); AID 485346;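 active means inhibition of at least 50% at 8 µM in the primary screen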
B2AR ag – human beta-2 adrenergic receptor agonism by FAP; P07550; Am2.2-beta2AR cells, FAP receptor internalization, flow cytometry; response, % (no concentration beside the values); actives 0.43% (n = 340,000); AID 504454;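 active means response above a set limit, near 3 SD of response in nonfluorescent compounds, cut at about 42% in these data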
UPR CHOP act – apoptotic UPR (CHOP) activation; CHO-CHOP luciferase reporter, luminescence; percent of tunicamycin response over DMSO baseline; activation, % at 10 µM; actives 0.34% (n = 330,000);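 active means at 10 µM dose, activation of 40% or more, normalized to positive control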
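measured by = luciferase luminescence | assay system = CHO-CHOP cells, stable luciferase reporter of PERK-eIF2a-CHOP signalling | amount = 500 reporter cells seeded per well | timing = 6 h compound exposure at 37 °C after overnight seeding | controls = positive tunicamycin 10 µg/mL, negative DMSO alone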
Dynein cargo inh – blocks dynein driven cargo transport along microtubules; 3617.4 mouse cells, GR-EGFP nuclear translocation imaging; test concentration mostly 20 µM; stimulated with dexamethasone, 1 µM; active compounds read low; z-score, hits read low; actives 0.47% (n = 220,000); AID 1381;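 active means plate z-score of nuclear minus cytoplasmic receptor signal below a set negative limit, without overly bright fluorescence or cell loss, cut at about -3.5 in these data, passing the limit was not always enough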;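 further: z-score of nuclear minus cytoplasmic ring GR-EGFP intensity difference per well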
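Buffer or medium: tetracycline-free induction medium containing charcoal-stripped FBS / Reagent: dexamethasone agonist, 1.0 µM final, for 30 min / Technique: automated 10x imaging of fixed Hoechst-stained cells / Times: induction 48 h, compound 1 h, agonist 30 min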
UPR XBP1 act – adaptive UPR (XBP1) activation; CHO-XBP1 luciferase reporter, IRE1-XBP1 UPR activation, luminescence; percent of tunicamycin response, DMSO as zero; activation, % at 20 µM; actives 0.33% (n = 330,000); AID 463104;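 active means versus positive control, 20 µM dose yields 30% or more activation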
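Signal: luciferase luminescence; Assay system: CHO-XBP1 luciferase reporter cells; Amount: one thousand reporter cells per well; Dosing: 20 µM single concentration, DMSO 1%; Benchmarks: high control tunicamycin 10 µg/mL final, low control DMSO vehicle only; Schedule: 6 h compound exposure at 37 °C, 5% CO2; Evaluation: percent activation relative to tunicamycin reference.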
Mdm2 MdmX conf – human Mdm2/MdmX binding inhibition, confirmed; AID 489028; shares compounds with Mdm2 MdmX PPI; luminescent assay; inhibition, % at 8 µM; actives 55% (n = 10,000); in the data active means inhibition above about 40%
FLuc counter – counter-screen for Mdm2/MdmX inhibitors: full-length luciferase. shares compounds with Mdm2 MdmX PPI. SaOS-2 full-length luciferase counterscreen, luminescence. inhibition, % at 8 µM. actives 77% (n = 6,200). AID 504607;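 active means mean inhibition at 8 µM reaching about 37%, which flags the compound as non-specific, limit read from the data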;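 further: p53-null SaOS-2 cells with luciferase driven by a doxycycline-inducible promoter; compound on cells about two nights before reading with doxycycline added after day one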
Numbers stand for hits; i = inactive; nt = no result shown; + = active, no number. An excerpt weighted towards active compounds, which were near 3.7% of everything screened.

SMILES	Mdm2 ligase inh	Mdm2 MdmX PPI	B2AR ag	UPR CHOP act	Dynein cargo inh	UPR XBP1 act	Mdm2 MdmX conf	FLuc counter
Cc1ccc(/C(N)=N/OC(=O)c2ccc(F)cc2)cc1	i	59	i	i	i	i	i	nt
CCCCN(c1ccccc1)c1ncnc(N)c1[N+](=O)[O-]	i	54.6	i	i	i	i	83.2	51.7
FC(F)(F)Oc1ccc(NC(=S)Nc2ccc(OC(F)(F)F)cc2)cc1	i	79.4	i	i	i	i	i	nt
O=C(c1cccc(OC2CCN(Cc3ccc(F)cc3)CC2)c1)N1CCCC1	nt	i	i	i	nt	i	nt	nt
CCN(CC)C(=O)c1[nH]cnc1C(=O)Nc1cccc(C)c1	nt	i	i	i	nt	i	nt	nt
O=C1/C(=C/c2ccccc2F)SC(=S)N1CC(=O)N1CCCCC1c1cccnc1 (stereo unspecified)	nt	79	i	i	nt	i	41	i
COc1cc(C(=O)Nc2cccc(S(=O)(=O)NCc3ccco3)c2)cc(OC)c1OC	nt	69.0	i	i	nt	i	i	97.7
Nc1ncnc(NC2CCS(=O)(=O)C2)c1[N+](=O)[O-] (stereo unspecified)	i	i	i	i	i	i	nt	nt
Cc1cccn2c(=O)c(C=NCCO)c(Nc3ccc(Cl)cc3)nc12	i	53.1	nt	i	i	i	i	nt
COc1ccc(NC(=O)c2cc(-c3ccc4c(c3)OCO4)on2)cc1OC	nt	67.9	i	i	nt	i	44.8	97.1
CCOC(=O)c1sc(NC(=O)c2ccccc2)cc1C	i	i	i	i	i	i	nt	nt
Cc1ccc(CNCCCn2cnc3c(OCc4ccccc4)ncnc32)o1	nt	nt	i	nt	nt	nt	nt	nt
O=C(O)c1cccc(NS(=O)(=O)c2cc(S(=O)(=O)c3ccc(Cl)cc3)ccc2Cl)c1	nt	i	i	i	nt	i	nt	nt
Cc1ccccc1-c1nc(-c2ccc(NC(=O)c3ccc4c(c3)OCO4)cc2)no1	i	i	i	i	i	i	nt	nt
CCOC(=O)c1sc(NC(=O)CSc2nc3c(cc2C#N)CCCCC3)c(C#N)c1C	i	72	i	i	i	i	i	nt
O=C(Nc1cccc(Cl)c1)Nc1ccc(Br)cc1F	i	82	i	i	i	i	80	55
COC(=O)C1=C(C)N(c2ccc(Cl)c(Cl)c2)C(=O)C1	i	97	i	i	i	i	i	nt
COc1ccc(S(=O)(=O)N2c3ccccc3OCC2C)cc1 (stereo unspecified)	i	i	i	i	i	i	nt	nt
Cc1cnc(CNC(=O)C2CCC(=O)N(CCc3ccc(Cl)cc3)C2)cn1 (stereo unspecified)	nt	i	i	i	nt	i	nt	nt
CC(C)C[C@H](N)c1nnc(SCC(=O)Nc2ccc(Br)cc2)o1	nt	i	i	i	nt	i	nt	nt
O=C(Nc1nc2cc3c(cc2s1)OCO3)C1=COCCO1	nt	51.9	i	i	i	i	i	nt
Cc1ccc(/C(N)=N/OC(=O)c2ccc3ccccc3c2)cc1	nt	94	i	i	nt	i	i	117
O=C(NCc1ccccc1)c1c[nH]c2ccccc2c1=O	nt	i	i	i	nt	i	nt	nt
CCCCCc1ccc(OCCCC[n+]2ccccc2)c(CCCCC)c1	i	87	i	i	i	i	77	i
CCC(C)(C)c1ccc(OCCCC[n+]2ccccc2)c(C(C)(C)CC)c1	i	84	i	i	-3.7	i	94	56
SMILES	Mdm2 ligase inh	Mdm2 MdmX PPI	B2AR ag	UPR CHOP act	Dynein cargo inh	UPR XBP1 act	Mdm2 MdmX conf	FLuc counter
O=C(NC(=S)Nc1nc(-c2cccc([N+](=O)[O-])c2)cs1)c1cc(Cl)ccc1Cl	i	51.6	i	i	i	i	i	nt
Cc1ccc(NC(=O)c2nc(S(=O)(=O)Cc3ccccc3)ncc2Cl)cc1	nt	81.7	i	i	nt	i	63.3	51.5
Cc1nc(SCC(=O)NCc2ccccc2)c2c(=O)n(C)c(=O)n(C)c2n1	i	i	i	i	i	i	nt	nt
COc1ccc(N2CCN(C(=O)COc3ccc4c(C)c(C)c(=O)oc4c3C)CC2)cc1	nt	53	i	i	nt	i	i	nt
CCOc1ccc(C(=O)N[C@H](C(=O)Nc2cccc(S(=O)(=O)N3CCOCC3)c2)C(C)C)cc1	nt	i	i	i	nt	i	nt	nt
CCOC(=O)c1[nH]c(C)c(C(=O)Nc2ccc(C)c(Cl)c2)c1C	i	i	i	i	i	i	nt	nt
CC(=O)NS(=O)(=O)c1ccc(NC(=O)C(Sc2ccccc2)c2ccccc2)cc1 (stereo unspecified)	i	i	i	i	i	i	nt	nt
COc1ccc(NC(=O)c2sc3nc(C)nc(N4CCN(c5ccccn5)CC4)c3c2C)cc1Cl	nt	51	i	i	nt	i	i	nt
COc1ccc(N2CCc3c(C)nc4c(OC)cccc4c32)cc1	i	57.8	i	i	i	i	56.5	55.1
COc1cccc(CNC(=O)C2CCC(=O)N(C3CC3)C2)c1OC (stereo unspecified)	nt	i	i	i	nt	i	nt	nt
Cc1cccc(C(=O)NNC2=C(C(=O)C(F)(F)F)CCC2)c1O	i	61.8	i	i	i	i	i	nt
COC(=O)c1cncc(C)c1	nt	i	i	i	i	i	nt	nt
Cc1cc(-c2ccccc2)nc(Cl)c1C#N	nt	i	i	i	i	i	nt	nt
Cc1ccc2c(c1)C(=O)C(=O)N2CCOc1ccccc1	i	65.2	i	i	i	i	46.2	95.1
CC(=O)NC(=S)Nc1ccc(NC(=O)c2cccs2)cc1	i	i	i	i	i	i	nt	nt
CC1=[N+](C)c2c(ccc3cccnc23)C1(C)C	i	nt	i	nt	i	nt	nt	nt
CCOc1cc(/C=C2/NC(=O)N(CC(=O)Nc3cccc(C)c3)C2=O)ccc1OC	i	70	i	i	i	i	65	i
COc1cc(CN2CC(=O)N(c3cc(Cl)ccc3C)C2=S)cc(OC)c1OC	nt	i	i	i	nt	i	nt	nt
Cc1cccc(OCCN2C(=O)C(=O)c3cccc(C)c32)c1	i	i	i	i	i	i	nt	nt
c1ccc(-c2nnc(-c3ccccn3)c(-c3ccccn3)n2)nc1	i	i	i	i	i	i	nt	nt
COC(=O)Cc1ccc(NC(=S)NCCSc2ccc(Cl)cc2)cc1	i	i	i	i	i	i	nt	nt
CC(=O)c1cc(CN2CCN(C(C)C)C(CCO)C2)cs1 (stereo unspecified)	i	i	i	i	i	i	nt	nt
Cc1cccc2sc(NNC(=O)c3cc(-c4cccs4)nc4ccccc34)nc12	nt	82	i	i	i	i	51	61
